Assay results published in the EternaBench riboswitch data.

System: MS2 coat protein
Test: apparent Kd, MS2 coat protein; higher = weaker binding; RNA-MaP array; FMN 200 µM where present
Summary of the method: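 Green signal was scaled to red-channel RNA signal and control-cluster median Fmax, and the apparent Kd was taken as the median of filtered per-cluster binding-curve fits. The binding series used SNAP-549-labelled MS2 coat protein from 0.7 or 1.5 nM, doubling to 3 µM, on designs transcribed by stalled E. coli RNA polymerase on Illumina sequencing-chip clusters. Each series ran without and then with constant ligand in 100 mM Tris-HCl pH 7.5, 80 mM KCl, 4 mM MgCl2, BSA, DTT, yeast tRNA and Tween-20.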

[1] = designed as: OFF switch for flavin mononucleotide, no ligand
[2] = ligand present: flavin mononucleotide, designed as: OFF switch for flavin mononucleotide
[3] = designed as: ON switch for flavin mononucleotide, no ligand
[4] = ligand present: flavin mononucleotide, designed as: ON switch for flavin mononucleotide

Sequence	apparent Kd [1] [nM]	apparent Kd [2] [nM]	apparent Kd [3] [nM]	apparent Kd [4] [nM]
UAAUUAAAUGUGAGGAUAUGCUGGUCCUUGGAUCAGCAGAAGGCACAUGAGGAUCACCCAUGUAAUUUAUUUAU	75.2	285	–	–
GAGCUGUGAGGAUAUACAUGAGGAUCACCCAUGUUAAGGAAGUGGUGUAUAUUUUAGUGUAGAAGGCACUUAUU	121	439	–	–
AAACAGCGAGAUAAUAAUGAUUACAUGAGGAUCACCCAUGUAUAGGAUAUCGUCAGGAAUACUGACGAGAAGGAUACAACGCUG	16	26.5	–	–
GGUCCAACAUGAGGAUAUAGCACCUUAUUGGUGCUAGAAGGCGUGUCGGUAGACAUGAGGAUCACCCAUGUAUUACAAUGGACC	–	–	140	27
AACACAACAUGAAACAUGAGGAUCACCCAUGUUGUUUGUAAUCAGGAUAUGAUUUUAAUAAUGAAUUAGAAGGGAUAUGGAUUU	–	–	28.9	36.9
GGCGGUUUGGCAGGAUAUCGGAAACAGACCAAACGAGAAGGGCCUACAUGGCAAUGCGAAAGCAGACAUGAGGAUCACCCAUGU	–	–	84.9	72.2
GUAGCAUAUGAUUUACAUGAGGAUCACCCAUGUAUCAUGGGUAAGGAUAUUGAUGUUAUGUUAAUCAAGAAGGUACUAUGCUAC	–	–	281	18.9
GGAGCCGGUACUGAGGAUAUUCAUAUUAAAACAUGAGGAUCACCCAUGUGGGCCAGAAGGCCUUGGGAGAAGGCAGACCAGCUCG	–	–	238	22.1
UGUCGGAGCAGAGGAUAUCACAUGAGGAUCACCCAUGUAUGAACCAAUAGCUGGAAACAGCAAUGUAAGAAGGCUGCUCCGACA	5.64	9.62	–	–
GGCAUGUGGGCAGGAUAUAACUCGGUCUCUAGGUUAGAAGGGCCACACAUGAGGAUCACCCAUGUCGACCAGGCAGUCCUCCCU	26.2	60.5	–	–
AACAGUAGAGGAUAUACAUGAGGAUCACCCAUGUGAUUAUUACGUGGCGUACCACGAAGUAGAAGGCUACUGGA	61	203	–	–
AAAAGACAUGAGGAUCACCCAUGUAAAGACAUAGGAGGAUAUGUCUUGAAAAAAGACUUGACAGAAGGCCUUUGUC	–	–	23.8	20.8
UAAAUAAUGUAAGGAUAUACAUGAGGAAUUCUCGUAGAAGGUACAUGACAUGAGGAUCACCCAUGUAUCGCUCAGUAGAGCGUA	–	–	152	311
UUUUUUCCUCAUGUACAUGAGGAACAUGAGGAUCACCCAUGUAGAAGGAUUUCCCUUAAAUUAAGAUAGGAUAUACAUAUUUUU	88.2	61.6	–	–
AUGCCGUGCAGAGCGCGACGGCGAACAUGAGGAUCACCCAUGUAGGAUAUACUACACAAAGUGUAGUAGAAGGACGUGCGACAA	24.6	38.6	–	–
UUGAAUUUAAACAUGAGGAUCACCCAUGUGUCAUAGUUGAUAUAGGAUAUGUUUAUACUUUGAAAGCAGAAGGAUGACGAUACU	–	–	18.9	15.2
UGAUCUUACAUGAGGAUCACCCAUGUAGACCAGUAACUAACCAGAAGGCACGUAGAGUAAAACAGUGAGGAUAUGGAUGACAUA	–	–	6.66	5.5
CGGUGCUGAGGAUAUACAUGAGGAUCACCCAUGUGUGCCAGCUAGCUGACUGGCACUUGUAGAAGGCAGUACUG	12.7	24.2	–	–
UUGUACUAGGGAGGAUAUGGGAAGAUACAUGAGGAUCACCCAUGUUUAAGAAUGCCGAGAGGCAACUAGAAGGCCCUAGUACCU	–	–	473	19.4
GCUAUCGAUGUAGGAUAUGAUAUAGAAACUAUGUCAGAAGGACAUGAGGAUCACCCAUGUCAAUGGAUGGAGAGAAGAGAUGGC	26.7	52.5	–	–
UUGGACGUCGUAGGAUAUGUAGGAUAUUCCUACAUGAGGAUCACCCAUGUUGACAUGGGAGAAGGACAGAAGGACGAUGUCCAU	–	–	52.4	176
UUGAGGUCAGGAUAUGCAUGGCGGGACUUGCGUCGUGGCGUGGAGAAGGGACAUGAGGAUCACCCAUGUGGAGA	83.5	81.6	–	–
GCAGGUUUACGAGGAUAUGGGUGGUACGGACAUGAGGAUCACCCAUGUCUCCCAGAAGGCGUAGCCUAACAAAGAGAACAGGAG	–	–	111	19.2
UAUAUAUAGUAAGGAUAUGUAUAUAUUGUAUAAACAGAAGGUACUGACAUGAGGAUCACCCAUGUUUUAGUGUGGGCAUGUAGA	76.5	121	–	–
GGGCAAUUAGGAUAUACAUGAGGAUCACCCAUGUGGAAGCCCGGACAGGUAAUCCACUGUAGAAGGGAUUGCGG	14.8	15	–	–
GACUUGGCUACAUGAGGAUCACCCAUGUUUGACUGGAUCGAUUAGGAUAUAGUGAUUUGCAACAAUUAGAAGGGAUGUUUACGG	–	–	23	28.8
ACUCGUGGACAGAAGGCGACAUGAGGAUCACCCAUGUUGGCUCGGGUAUGACCAAUCCGCAUGAUCGAGGAUAUGUCUGCGGGC	326	16.1	–	–
AAAUUCUGAGGAUAUCGAUGUUUGUACAUGAGGAUCACCCAUGUCCUUUUUAUUUAAUCCCGAGAAGGCAGUGUAU	29	25.8	–	–

Sequence	apparent Kd [1] [nM]	apparent Kd [2] [nM]	apparent Kd [3] [nM]	apparent Kd [4] [nM]
GAAAAGGUAGGAUAUACGAAAAAAAAGGGUAGAAAAAAAAAACAUGAGGAUCACCCAUGUAGAAGGACCAAAAG	39.6	93.2	–	–
UGCUUCGUGUAAGGAUAUGCAGCCGUUUCGGCUGCAGAAGGUACUAUAAUACAUGAGGAUCACCCAUGUCUCUCGCUUUGCGGG	–	–	63.6	29.4
GGGUACAUCGGAGGAUAUUAUGUAAAUACAUGAGGAUCACCCAUGUCGAUGGAGACAUCGGAGAUUGAGAAGGCCGAUGUACCG	–	–	119	8.94
AACAUUGACAAGAAGGCAAACAUGAGGAUCACCCAUGUUCUGCAUGUAUAUUGAGGAUAUUGCCAAUGUAUGUGGAUCACCCAA	6.76	14.8	–	–
CGCACUGUACAUGAGGAUCACCCAUGUUAAUAUGAGGUAGUCAGAAGGCAUUGUUUGAGAUAUUAUGAGGAUAUGAUUAGUGCG	–	–	110	28.9
UUUAGUUCAGGAUAUGUAGAUUUUAACAUGAGGAUCACCCAUGUAGAUCCUGAAUUAACUACAGAAGGGAACAUUC	17.1	44.2	–	–
AUCAGCUCGUCAGGAUAUAAGUCACUGCGUCAGCAGUGUGGUAAGAUCACAUGAGGAUCACCCAUGUAGAAGGGACGAGCUGAU	11.8	46.7	–	–
ACAUACUUUCGAGGAUAUCGGUGAUAAAUUUUACGAGAAGGCGAUAAAAGAUAUAAUCUUAUAAACAUGAGGAUCACCCAUGUA	–	–	25.5	23.9
GUCAGCUCGUCAGGAUAUACGUCACUGCUUCGGCAGUGUGGUAAGAUCACAUGAGGAUCACCCAUGUAGAAGGGACGAGCUGAC	13.7	252	–	–
UUACUUUUACAGAAGGUUUAAUAAUAUAUAAGAGAAGGAUAUGUAACAUGAGGAUCACCCAUGUUUCACCCAUAUGAGGAUCAU	8.12	7.78	–	–
UUUUAACAUGAGGAUCACCCAUGUGAGGAUAUCGAAAUUUAUAUUUAUAUUAAUUAUUCGAGAAGGCACAUUUU	163	133	–	–
CCGGCUUACUAGGAUAUAGGAGUCGAUAGACACCUAGAAGGAGUAACAUGAGGAUCACCCAUGUGUCCUACCGG	22.1	86	–	–
UUGUUGUGAGGAUAUCCAAUAUAUGACAUGAGGAUCACCCAUGUUUCCACUCGUACCUCCGGAGAAGGCACUUGGU	35.5	29.1	–	–
GCUGCAAAUGAGAAGGCGAUCAUGAAACAUGAUCGAGGAUAUCAUGUUUACAUGAGGAUCACCCAUGUAUGGGUAUAUUGCAGC	–	–	707	14.3
UUUAUGAAGAUUCGUCAAUACAGUUAGGAUAUGAGAGACAUGAGGAUCACCCAUGUGCAUGUUGAUUAGAAGGAACAAUUAUCU	19.1	16.9	–	–
AAAAGAUGAGGAUAUAUAUGGAAUCCAAGGCAUGUGCUCUCACAUGAGGAUCACCCAUGUAGAAGGCAUCUGCC	10.1	13	–	–
GCACUGGAUGUAGGAUAUCAGGACGAUAAGUCCUGAGAAGGACAUGAGGAUCACCCAUGUGCUUAAACCAGUGCAUAUAAUAUA	12.2	18.4	–	–
UUAGGCUUCUAGAAGGCGGUCCAGCUAGAGGACCGAGGAUAUAGGCACCUAACAUGAGGAUCACCCAUGUUAGUGAUUCCUCAA	132	166	–	–
CGAUAUAUGAAGGGCUAAUGCCCACAUGAGGAUCACCCAUGUAGAAGGCGAUCCGCAACGCGGAUCGAGGAUAUAUAGUAUACA	9.02	9.66	–	–
AACAAUCUAUCUGAGGAUAUUAUGAAAUAAACAUGAGGAUCACCCAUGUGCAGGAAAACUGCAUAUGAGAAGGCAGAUAGAUUGA	–	–	428	18.5
UGGAUCAUCGGAGGAUAUCAUGUGUAAACAUGAGGAUCACCCAUGUCGUACGAGAGUACGGAGAUUGAGAAGGCCGAUGAUCCU	–	–	85.4	16.4
UCGGCGCGAGGAUAUACGUUUGCUUUUUUUUGUUUUUGUGUACAUGAGGAUCACCCAUGUAGAAGGCGCGCCGC	18.1	24.9	–	–
CCGGAAGUACAGGAUAUAGGAGUCGAUAGACUCCUAGAAGGGUAUACAUGAGGAUCACCCAUGUGUCCUACCGG	29.6	33.4	–	–
AAACACGGACAUGAGGAUCACCCAUGUGGCGAAAGCCUUGGGAGAAGGCCGUAUGCAAAGCAUACGGAGGAUAUUCAUACCGUG	–	–	1410	67.9
AAACAUGUCCGAGGAUAUCUGAGAUCAUUUUCAAGAGAAGGCGGACAUGAGGAUCACCCAUGUCUCUCCUCAUCAACUCCAAAG	7.22	35.6	–	–
ACAUGAGGAUCACCCAUGUAUUACAUGGUUAAGUUUAUUAACAGAAGGCGAAAUUACCACUUGAUCGAGGAUAUGUAUUCAAUU	45	40.3	–	–
UUUUAACAUGAGGAUCACCCAUGUGAGGAUAUCGAAAUUUAUAUUAAUAUUAAUUUUUCGAGAAGGCACAUUUU	132	150	–	–
